Experiments:
MDA-MB-231 = test: Cytotoxicity against human MDA-MB-231 cells assessed as cell growth inhibition after 24 hrs by MTT assay; type: functional, cell-based; details: MDA-MB-231, 24 h
Method in brief: (§1)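 Cells seeded 24 h in RPMI 1640 + 10% FBS. RWPE-1 was kept in K-SFM with bovine pituitary extract and EGF. Cells then exposed to compounds for 24 h at 37 °C, 5% CO2, with DMSO vehicle and docetaxel as positive control. MTT added for 4 h, absorbance read at 570 nm. Triplicate runs, IC50 reported as mean of three experiments.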

HeLa = test: Cytotoxicity against human HeLa cells assessed as cell growth inhibition after 24 hrs by MTT assay; type: functional, cell-based; method in brief: as §1
K562 = test: Cytotoxicity against human K562 cells assessed as cell growth inhibition after 24 hrs by MTT assay; type: functional, cell-based; details: K562, 24 h; method in brief: as §1
PC-3 = test: Cytotoxicity against human PC3 cells assessed as cell growth inhibition after 24 hrs by MTT assay; type: functional, cell-based; details: PC-3, 24 h; method in brief: as §1
DU-145 = test: Cytotoxicity against human DU145 cells assessed as cell growth inhibition after 24 hrs by MTT assay; type: functional, cell-based; details: DU-145, 24 h; method in brief: as §1
MCF7 = test: Cytotoxicity against human MCF7 cells assessed as cell growth inhibition after 24 hrs by MTT assay; type: functional, cell-based; details: MCF7, 24 h; method in brief: as §1
RWPE-1 = test: Cytotoxicity against human RWPE1 cells assessed as cell growth inhibition after 24 hrs by MTT assay; type: cell-based; details: RWPE-1, 24 h; method in brief: as §1

Q: `O=C1C[C@@H](c2ccc([N+](=O)[O-])cc2)N2CCc3cc(OCc4ccccc4)c(OCc4ccccc4)cc3[C@@H]2C1` was tested. Which IC50 (MDA-MB-231) did it give?
A: > 20 µM

Q: What about the IC50 (HeLa) of the same compound?
A: > 20 µM

Q: What about the IC50 (K562) of the same compound?
A: > 20 µM

Q: What about the IC50 (PC-3) of the same compound?
A: > 20 µM

Q: And the IC50 (DU-145)?
A: > 20 µM

Q: And the IC50 (MCF7)?
A: > 20 µM

Q: And the IC50 (RWPE-1)?
A: > 20 µM

Q: Which results are given for `C[C@@H]1CC(=O)C[C@H]2c3cc(OCc4ccc(Br)cc4)c(OCc4ccc(Br)cc4)cc3CCN12` (relative stereo)?
A: IC50 (MDA-MB-231): > 20 µM; IC50 (HeLa): > 20 µM; IC50 (K562): > 20 µM; IC50 (PC-3): > 20 µM; IC50 (DU-145): > 20 µM; IC50 (MCF7): > 20 µM; IC50 (RWPE-1): > 20 µM

Q: For `CC[C@@H]1C[C@@H](O)C/C=C(/C)[C@H]2c3cc(OCc4ccccc4)c(OCc4ccccc4)cc3CCN12`, which IC50 (MDA-MB-231) is on record?
A: > 20 µM

Q: What about the IC50 (HeLa) of the same compound?
A: > 20 µM

Q: What about the IC50 (K562) of the same compound?
A: > 20 µM

Q: And the IC50 (PC-3)?
A: > 20 µM

Q: And the IC50 (DU-145)?
A: > 20 µM

Q: And the IC50 (MCF7)?
A: > 20 µM

Q: What about the IC50 (RWPE-1) of the same compound?
A: > 20 µM

Q: With `C/C=C/C(=O)CC1c2cc(OCc3cc(C)cc(C)c3)c(OCc3cc(C)cc(C)c3)cc2CCN1C(=O)OC(C)(C)C` (configuration not stated) as the compound, how does the IC50 (MDA-MB-231) read?
A: > 20 µM

Q: And the IC50 (HeLa)?
A: > 20 µM

Q: What about the IC50 (K562) of the same compound?
A: > 20 µM

Q: And the IC50 (PC-3)?
A: > 20 µM

Q: What about the IC50 (DU-145) of the same compound?
A: > 20 µM

Q: What about the IC50 (MCF7) of the same compound?
A: > 20 µM

Q: What about the IC50 (RWPE-1) of the same compound?
A: > 20 µM

Q: With `O[C@@]1(c2ccccc2)C[C@@H](c2ccccc2)N2CCc3cc(OCc4ccccc4)c(OCc4ccccc4)cc3[C@@H]2C1` as the compound, how does the IC50 (MDA-MB-231) read?
A: > 20 µM

Q: What about the IC50 (HeLa) of the same compound?
A: > 20 µM

Q: What about the IC50 (K562) of the same compound?
A: > 20 µM

Q: And the IC50 (PC-3)?
A: > 20 µM

Q: What about the IC50 (DU-145) of the same compound?
A: > 20 µM

Q: And the IC50 (MCF7)?
A: > 20 µM

Q: What about the IC50 (RWPE-1) of the same compound?
A: > 20 µM

Q: With `COc1ccc([C@@H]2CC(=O)C[C@H]3c4cc(OCc5cc(F)cc(F)c5)c(OCc5cc(F)cc(F)c5)cc4CCN23)cc1OC` (relative stereo) as the compound, how does the IC50 (MDA-MB-231) read?
A: > 20 µM

Q: What about the IC50 (HeLa) of the same compound?
A: > 20 µM

Q: What about the IC50 (K562) of the same compound?
A: > 20 µM

Q: And the IC50 (PC-3)?
A: > 20 µM

Q: What about the IC50 (DU-145) of the same compound?
A: > 20 µM

Q: And the IC50 (MCF7)?
A: > 20 µM

Q: And the IC50 (RWPE-1)?
A: > 20 µM

Q: With `O=C1C[C@@H](c2ccccc2)N2CCc3cc(O)c(O)cc3[C@@H]2C1` (relative stereo) as the compound, how does the IC50 (MDA-MB-231) read?
A: > 20 µM

Q: What about the IC50 (HeLa) of the same compound?
A: > 20 µM

Q: And the IC50 (K562)?
A: > 20 µM

Q: What about the IC50 (PC-3) of the same compound?
A: > 20 µM

Q: What about the IC50 (DU-145) of the same compound?
A: > 20 µM

Q: And the IC50 (MCF7)?
A: > 20 µM

Q: What about the IC50 (RWPE-1) of the same compound?
A: > 20 µM

Q: Which IC50 (MDA-MB-231) does the source give for `C[C@@]1(O)C[C@@H](c2ccccc2)N2CCc3cc(OCc4ccccc4)c(OCc4ccccc4)cc3[C@@H]2C1` here?
A: 5.48 µM

Q: What about the IC50 (HeLa) of the same compound?
A: 6.57 µM

Q: And the IC50 (K562)?
A: 1.98 µM

Q: What about the IC50 (DU-145) of the same compound?
A: 11.6 µM

Q: And the IC50 (MCF7)?
A: 9.2 µM

Q: And the IC50 (RWPE-1)?
A: 2.02 µM

Q: How did the IC50 (MDA-MB-231) turn out when `C[C@@H]1C[C@H](O)C[C@H]2c3cc(OCc4ccccc4)c(OCc4ccccc4)cc3CCN12` was run?
A: 7.22 µM

Q: What about the IC50 (HeLa) of the same compound?
A: 1.06 µM

Q: And the IC50 (K562)?
A: 3.26 µM

Q: And the IC50 (PC-3)?
A: 7.67 µM

Q: And the IC50 (DU-145)?
A: 1.95 µM

Q: What about the IC50 (MCF7) of the same compound?
A: 2.5 µM

Q: Which IC50 (MDA-MB-231) does the source give for `C[C@@H]1C[C@H](O)C[C@H]2c3cc(OCc4cc(F)cc(F)c4)c(OCc4cc(F)cc(F)c4)cc3CCN12` here?
A: 3.16 µM

Q: And the IC50 (HeLa)?
A: 3.04 µM

Q: What about the IC50 (K562) of the same compound?
A: 2.29 µM

Q: With `CC1(C)C[C@@H](O)C[C@H]2c3cc(OCc4ccccc4)c(OCc4ccccc4)cc3CCN21` (relative stereo) as the compound, how does the IC50 (MDA-MB-231) read?
A: 5.01 µM

Q: What about the IC50 (HeLa) of the same compound?
A: 7.22 µM

Q: What about the IC50 (K562) of the same compound?
A: 5.44 µM

Q: Which IC50 (MDA-MB-231) does the source give for `CCC[C@@H]1C[C@@](C)(O)C[C@H]2c3cc(OCc4ccccc4)c(OCc4ccccc4)cc3CCN12` here?
A: 2.37 µM

Q: What about the IC50 (HeLa) of the same compound?
A: 6.34 µM

Q: And the IC50 (K562)?
A: 6.81 µM

Q: With `C[C@@H]1C[C@@](C)(O)C[C@H]2c3cc(OCc4ccccc4)c(OCc4ccccc4)cc3CCN12` as the compound, how does the IC50 (MDA-MB-231) read?
A: 6.47 µM

Q: And the IC50 (HeLa)?
A: 5.21 µM

Q: What about the IC50 (PC-3) of the same compound?
A: 2.6 µM

Q: And the IC50 (DU-145)?
A: 2.11 µM

Q: What about the IC50 (MCF7) of the same compound?
A: 1.39 µM

Q: Which IC50 (MDA-MB-231) does the source give for `CCC[C@@H]1C[C@@H](O)C[C@H]2c3cc(OCc4ccccc4)c(OCc4ccccc4)cc3CCN12` here?
A: 2.57 µM

Q: And the IC50 (HeLa)?
A: 2.38 µM

Q: And the IC50 (K562)?
A: 2.32 µM

Q: How did the IC50 (MDA-MB-231) turn out when `CC[C@@H]1C[C@H](O)C[C@H]2c3cc(OCc4ccccc4)c(OCc4ccccc4)cc3CCN12` was run?
A: 10.2 µM

Q: What about the IC50 (HeLa) of the same compound?
A: 5.27 µM

Q: And the IC50 (K562)?
A: 3.81 µM

Q: And the IC50 (PC-3)?
A: 3.52 µM

Q: What about the IC50 (DU-145) of the same compound?
A: 3.37 µM

Q: What about the IC50 (MCF7) of the same compound?
A: 3.02 µM

Q: Which IC50 (MDA-MB-231) does the source give for `C[C@@H]1C[C@H](O)C[C@H]2c3cc(OCc4ccc(Br)cc4)c(OCc4ccc(Br)cc4)cc3CCN12` here?
A: 2.25 µM

Q: And the IC50 (HeLa)?
A: 2.88 µM

Q: What about the IC50 (K562) of the same compound?
A: 3.15 µM

Q: What about the IC50 (RWPE-1) of the same compound?
A: 2.89 µM

Q: For `C[C@@H]1CC(=O)C[C@H]2c3cc(OCc4ccccc4)c(OCc4ccccc4)cc3CCN12` (relative stereo), which IC50 (MDA-MB-231) is on record?
A: 2.52 µM

Q: What about the IC50 (HeLa) of the same compound?
A: 2.99 µM

Q: What about the IC50 (K562) of the same compound?
A: > 20 µM

Q: What about the IC50 (PC-3) of the same compound?
A: 2.27 µM

Q: What about the IC50 (DU-145) of the same compound?
A: 4.25 µM

Q: What about the IC50 (MCF7) of the same compound?
A: 2.23 µM

Q: Which results are given for `C[C@@H]1C[C@H](O)C[C@H]2c3cc(OCc4ccc(C(C)(C)C)cc4)c(OCc4ccc(C(C)(C)C)cc4)cc3CCN12`?
A: IC50 (MDA-MB-231): 1.46 µM; IC50 (HeLa): 2.56 µM; IC50 (K562): 2.88 µM

Reference: ChEMBL document CHEMBL4425094, “Novel Benzo[a]quinolizidine Analogs Induce Cancer Cell Death through Paraptosis and Apoptosis” (J Med Chem, 2016)
